This passage reports IC50 and Activity results from ChEMBL document CHEMBL1157086, “Sesquiterpenoid aminoquinones from the marine sponge Dysidea sp” (J Nat Prod, 2010).

Activity calls are given as the source filed them. No cut-off for these calls is given here.

For test [1], the system named is Radical scavenging activity. Nature of the test: Antioxidant activity assessed as DPPH radical scavenging activity after 30 mins. Format: functional. Put shortly: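 In EtOH, test concentrations 5, 10, 20, 50, 100 µM mixed with DPPH (0.1 mM final). A517 read after 30 min. Percent inhibition calculated against DPPH-only control, corrected for the compound's own absorbance at 517 nm. IC50 taken from the plotted inhibition curve as the concentration scavenging 50% of DPPH. Trolox served as positive control.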
(In general: Loss of DPPH colour is used to gauge radical scavenging.)

In test [2] the test system is Staphylococcus aureus. Nature of the test: Antibacterial activity against Staphylococcus aureus at 100 ug/ml. Format: functional, organism-based.
The test system of test [3] is Candida albicans. In words: Antifungal activity against Candida albicans at 100 ug/ml. The test is classed as functional, organism-based.
The subject of test [4] is Escherichia coli. In words: Antibacterial activity against Escherichia coli at 100 ug/ml. Format: functional, organism-based.
Test [5] has as its system Ehrlich. In words: Cytotoxicity activity against mouse EAC at 100 ug/ml. The test is classed as functional, cell-based.

As usually defined, the IC50 is the concentration at which inhibition is half-maximal. For the compound `Cc1c(C)c2c(c(C)c1O)CCC(C)(C(=O)O)O2` (centres undefined) [TROLOX], the IC50 in test [1] stood at 16 µM.

For `C=C1CCC[C@H]2[C@](C)(CC3=CC(=O)C(N)=CC3=O)[C@@H](C)CC[C@@]12C`, the result in test [2], in test [3], in test [4] and in test [5] was inactive.

Consider `C=C1CCC[C@H]2[C@](C)(CC3=CC(=O)C=C(NC)C3=O)[C@@H](C)CC[C@@]12C`, for which the result in test [2], in test [3], in test [4] and in test [5] was inactive.

`C=C1CCC[C@H]2[C@](C)(CC3=CC(=O)C(NC)=CC3=O)[C@@H](C)CC[C@@]12C`: the outcome in test [2], in test [3], in test [4] and in test [5] was inactive.

As to `C=C1CCC[C@H]2[C@](C)(CC3=CC(=O)C=C(Nc4ccc(O)c(C[C@]5(C)[C@@H](C)CC[C@@]6(C)C(=C)CCC[C@@H]56)c4)C3=O)[C@@H](C)CC[C@@]12C` [POPOLOHUANONE A], the IC50 in test [1] stood at 35 µM.

Regarding `C=C1CCC[C@H]2[C@](C)(CC3=CC(=O)C=C(N)C3=O)[C@@H](C)CC[C@@]12C`, the outcome in test [2], in test [3], in test [4] and in test [5] was inactive.

Turning to `C=C1CCC[C@H]2[C@](C)(Cc3cc(O)ccc3O)[C@@H](C)CC[C@@]12C` [ARENAROL], the IC50 in test [1] stood at 19 µM.

With `C=C1CCC[C@H]2[C@](C)(CC3=CC(=O)C(Nc4ccc(O)c(C[C@]5(C)[C@@H](C)CC[C@@]6(C)C(=C)CCC[C@@H]56)c4)=CC3=O)[C@@H](C)CC[C@@]12C` [POPOLOHUANONE F], in test [1], the IC50 was determined as 35 µM. The outcome in test [2], in test [3], in test [4] and in test [5] was inactive.
